# Screening data: PubChem, several laboratories
# HSP90 refold inh = HSP90 inhibitors, primary screen, cell lysate, luminescence; Heat shock protein HSP 90 (rabbit reticulocyte lysate; luciferase refolding); Rabbit reticulocyte lysate, luciferase refolding luminescence, 3 h; inhibition, % at 5.6 µM; 0.91% of 290,000 active; AID 1789, 2009;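 active = inhibition above the screen-wide mean plus 3 SD, computed separately per campaign, cut at about 16% in these data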;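 also: 0% = DMSO wells and 100% = 60 µM geldanamycin wells; inhibitors lower the luminescence because luciferase stays unfolded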
# HSF1 inhib = HSF1 inhibitors in luciferase reporter cells, primary screen, cell-based, NIH3T3, luminescence; NIH3T3-HGL HSE-luciferase, MG132-induced, luminescence 8 h; hits give low values; activity change, negative = inhibition, % at 7.5 µM (by protocol); 0.77% of 300,000 active;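 active = more than half of replicate wells show activity change below -50%, luminescence cut by over half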;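 also: luciferase reports HSF-1 transcriptional activity via heat shock element; 0% = median of DMSO wells and -100% = zero luminescence signal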
# HCV NS3 hel inh = inhibitors of HCV NS3 helicase, primary screen, biochemical, Cy5 molecular beacon fluorescence | NS3 helicase DNA unwinding | inhibition, % at 10.9 µM | Hepatitis C virus NS3 helicase | 0.56% of 290,000 active;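 active = inhibition above the mean of all tested compounds plus 3 SD, set per campaign, cut at about 35% in these data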;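 also: 0% = DMSO wells and 100% = thioflavine S control wells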
#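 Assay system – hepatitis C virus NS3 helicase domain fragment enzyme · Buffer or medium – MOPS pH 6.5, MgCl2, DTT, Tween20, BSA · Reagent – Cy5/quencher beacon DNA duplex and ATP to start · Compound – single 10.9 µM dose · Timing – 1 h at 25 °C · Technique – Cy5 beacon fluorescence read at start and 1 h · Measure – % inhibition of unwinding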
# HSF1 activator = HSF-1 activators, primary screen, NIH3T3-HGL cells, MG132 stress, luminescence, single point; activation, % at 9 µM; 1.7% of 300,000 active; NIH3T3-HGL HSF-1 luciferase reporter, 8 h; 100% = twice DMSO control signal; AID 504408, 2011;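 active = mean replicate activation of at least 50% with a set share of replicates each reaching 50%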;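 also: 0% = median of the neutral control wells and 100% = twice that signal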
# HCV core dimer = inhibitors of HCV core protein dimerization, primary screen, biochemical, TR-FRET, high-throughput. TR-FRET GST/Flag-core106 dimerization, 1536-well. inhibition, % at 5 µM. 0.33% of 300,000 active;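 active = inhibition above the mean of all tested compounds plus 3 SD, set per screening campaign, cut at about 45% in these data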
#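 assay system = GST-tagged and Flag-tagged HCV core protein residues 1-106 | controls = unlabelled core106 and no-GST-core106 wells | incubation = compound-protein-antibody incubation 4 h at 22.5 °C | probe or stimulus = Eu donor and XL665 acceptor anti-tag antibodies | read-out = % inhibition based on acceptor/donor emission ratio | signal = TR-FRET 671 and 617 nm emission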
# FID counter = compounds displacing fluorescent DNA intercalator, primary screen, artefact control for HCV NS3 helicase inhibitor project, biochemical, FID fluorescence; AID 1845, 2009; DNA fluorescent intercalator displacement; 0.17% of 290,000 active; inhibition, % at 7.9 µM; in the data active = inhibition above about 37%;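 also: 0% = vehicle and 100% = reference compound; higher means more ethidium bromide displaced from hairpin DNA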
# An asterisk follows results filed as active; nt = not tested or not shown. Only some compounds are listed: those with a hit (about 3.9% of all), similar ones and a draw of the others.
SMILES,HSP90 refold inh,HSF1 inhib,HCV NS3 hel inh,HSF1 activator,HCV core dimer,FID counter
O=C(Nc1ccc(N=Nc2ccccc2)cc1)c1ccc(Cl)cc1Cl,-3,1,-15,-9,-1,-1
CC12CCC(=O)N1C(C(=O)Nc1cccc3ccccc13)CS2 (stereo unspecified),nt,40,nt,70*,3,nt
CCOC(=O)C(CC)Sc1ccc2nnc(-c3cccnc3)n2n1 (stereo unspecified),0,-72*,5,-76,1,-20
CSc1nc(-c2ccco2)nn1C(=O)c1ccco1,-3,0,12,3,1,8
O=c1cc(CN2CCN(c3ccccc3)CC2)nc2scc(-c3ccccc3)n12,0,-4,13,-16,46*,-20
Cc1cc(C)c2nc(NC(=O)C3CC(=O)N(Cc4ccco4)C3)sc2c1 (stereo unspecified),-3,nt,13,nt,3,-31
CCOc1ccc(N2CC(C(=O)Nc3ccc4c(c3)OCCO4)CC2=O)cc1 (stereo unspecified),6,-65*,5,-67,0,-21
Cc1nnc(N/N=C/c2ccccc2F)n1N,4,15,8,38,0,-1
COc1ccc(CCN(C)C(=O)CN2C(=O)c3ccccc3S2(=O)=O)cc1OC,0,1,-10,-6,3,-14
COc1cccc(NC(=O)CC2C(=O)NC3CCCCC3N2C(=O)c2ccccc2)c1 (stereo unspecified),-6,-3,-1,7,0,-21
O=C(CCC(=O)Nc1cccc2ccccc12)N/N=C/c1ccco1,1,0,3,-11,-7,-2
CCC(Sc1ccc2nnc(-c3cccnc3)n2n1)C(=O)O (stereo unspecified),-3,-24,6,-30,-14,-1
CCOC(=O)C(=Cc1ccc(F)cc1)C(=O)OCC,1,122,-2,126*,-2,-5
COc1ccc(C(=O)COC(=O)c2cccnc2SC)cc1,-1,57,-7,68*,5,-2
CCn1c(SC2CCOC2=O)nnc1-c1ccc(Cl)cc1 (stereo unspecified),0,nt,1,nt,0,-3
Cc1c(Cc2ccccc2)c(=O)oc2cc(OC(=O)c3ccccc3)ccc12,1,4,-2,6,7,8
CN(C)c1ccc2nc3c(=O)[nH]c(=O)nc-3n(CC(O)C(O)C(O)CO)c2c1 (stereo unspecified),3,-7,-3,-1,-30,-304
CCOC(=O)C(=Cc1c[nH]c2ccc(S(=O)(=O)N(C)C)cc12)C(=O)OCC,8,103,-7,146*,1,-18
CCN(CC)CCNC(=S)Nc1ccc2nc(N3CCN(CC)CC3)cc(C)c2c1,-3,-2,-3,-3,0,39*
O=C(OCc1csc(-c2ccccc2)n1)c1cccs1,2,52,-6,91*,0,-7
CSc1ncccc1C(=O)OCC(=O)c1ccccc1Br,-1,7,-3,54*,-3,-5
COc1ccc(/C=N/Nc2nc3ccccc3[nH]2)cc1OC,5,324,4,369*,-41,10
CSc1cc(-c2ccco2)oc1C(=O)c1ccco1,nt,21,nt,51*,1,nt
CCOC(=O)C1=C(C)NC(=S)NC1c1ccc(C)s1 (stereo unspecified),0,8,-3,15,0,-6
COc1ccc(NC(=O)CN2CCN(S(=O)(=O)c3ccc(C(C)C)cc3)CC2)cc1OC,0,0,-2,24,0,-7
SMILES,HSP90 refold inh,HSF1 inhib,HCV NS3 hel inh,HSF1 activator,HCV core dimer,FID counter
COc1ccc(C(=O)N2N=C(c3cccc(OC)c3)CC2(O)C(F)(F)F)cc1 (stereo unspecified),-1,3,-6,14,1,-20
c1ccc2c(c1)CC/C2=N/Nc1nc2ccccc2[nH]1,-2,13,-9,51*,-9,17
CCS(=O)(=O)c1nc(S(=O)(=O)c2ccc(C)cc2)c(N2CCC(C)CC2)s1,3,-89*,-7,-91,1,-41
O=C(CCc1ccccc1)Nc1cccc([N+](=O)[O-])c1,1,-76*,-4,-82,-1,5
CC1Cc2ccccc2N1C(=O)C12CCC(C)(C(=O)C1)C2(C)C (stereo unspecified),5,-63*,-3,-71,0,-13
Cc1ccsc1C(=O)NNC(=O)CCN1CCN(c2ccccc2)CC1,nt,3,nt,4,0,nt
Nc1nc(SCC(=O)N2N=C3/C(=C/c4ccco4)CCCC3C2c2ccco2)n[nH]1 (stereo unspecified),3,-6,14,-8,52*,-16
CCOC(=O)c1c(N)sc(C(=O)Nc2ccccc2F)c1C,5,59,-9,95*,9,-13
CC1Cc2ccccc2N1C(=O)CSc1nc2ccccc2s1 (stereo unspecified),-1,19,-1,56*,15,-11
Cc1cc(Cl)cc2c1NC(=O)[C@]21[C@@H]2C(=O)N(Cc3ccccc3)C(=O)[C@@H]2[C@@H]2CCCN21,1,7,4,4,24,-32
Cc1nnc(N/N=C/c2cccc(C(F)(F)F)c2)n1N,-3,24,-1,32,6,-3
O=C(Oc1cc(=O)oc2c1c(=O)n1c3c(cccc23)CC1)c1ccccc1,-2,1,9,-5,0,-4
CCOC(=O)CS(=O)(=O)c1nc(-c2ccccc2)cc(C(F)(F)F)n1,9,124,12,137*,0,-15
OC(COCc1ccc(Cl)cc1)CN1CCCCC1 (stereo unspecified),-3,0,1,1,-1,17
COc1ccc(C(=O)[C@H]2[C@H]3C(=O)N(c4ccc(OC(C)=O)cc4)C(=O)[C@H]3C3C=CC=NN32)cc1 (stereo partly specified),-1,-2,0,-1,26,-18
